Measurements: ChEMBL document CHEMBL1129605, “Synthesis, structure-activity relationships, and molecular modeling studies of N-(indol-3-ylglyoxylyl)benzylamine derivatives acting at the benzodiazepine receptor” (J Med Chem, 1996)

Test system: not listed separately
Experiment: Partition coefficient of compound
Type: physicochemical
Settings: octanol/water
Summary of the method: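 Shake-flask partition at room temperature between octanol and phosphate buffer pH 7.4. Solute measured spectrophotometrically in both phases, with phase volumes adjusted so each phase held enough compound. Run at four different solute concentrations.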

SMILES	logP
COc1ccc(CNC(=O)C(=O)c2c[nH]c3ccc([N+](=O)[O-])cc23)cc1	2.17
O=C(NCc1ccc(F)cc1)C(=O)c1c[nH]c2ccccc12	2.88
O=C(NCc1ccc(O)cc1)C(=O)c1c[nH]c2ccc([N+](=O)[O-])cc12	2.67

Target: T1, GABA-A receptor; anion channel (Bos taurus) (UniProt P10063+P08220+P20237+P08219+P10064+P22300)
Experiment: Gamma AminoButyric Acid(GABA) ratio is the Ki without GABA / Ki with GABA
Type: protein-complex assay
Settings: not given
Summary of the method: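 Ki for [3H]flunitrazepam displacement from bovine cortical membranes determined both without and with GABA. The ratio is Ki without GABA divided by Ki with GABA.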

SMILES	GABA ratio
COc1cccc(CNC(=O)C(=O)c2c[nH]c3ccc(Cl)cc23)c1	0.79
COc1ccc(CNC(=O)C(=O)c2c[nH]c3ccccc23)cc1OC	0.8
COc1ccc(CNC(=O)C(=O)c2c[nH]c3ccc([N+](=O)[O-])cc23)cc1OC	1
COc1cc(CNC(=O)C(=O)c2c[nH]c3ccc(Cl)cc23)ccc1O	1.03
O=C(Nc1ccc(O)cc1)C(=O)c1c[nH]c2ccc([N+](=O)[O-])cc12	1
COc1ccc(CNC(=O)C(=O)c2cn(C)c3ccccc23)cc1OC	0.88
O=C(NCCCc1ccccc1)C(=O)c1c[nH]c2ccccc12	1
O=C(NCc1ccccc1)C(=O)c1c[nH]c2ccccc12	0.87
O=C(NCc1ccc(O)c(O)c1)C(=O)c1c[nH]c2ccccc12	1.56
COc1cc(CNC(=O)C(=O)c2c[nH]c3ccc([N+](=O)[O-])cc23)ccc1O	1.07
O=C(NCc1ccc(O)c(O)c1)C(=O)c1c[nH]c2ccc([N+](=O)[O-])cc12	1.35
O=C(NCc1cccc(O)c1)C(=O)c1c[nH]c2ccc([N+](=O)[O-])cc12	1.32
COc1ccc(CNC(=O)C(=O)c2c[nH]c3ccc(Cl)cc23)cc1OC	0.82
COc1ccc(CNC(=O)C(=O)c2c[nH]c3ccc([N+](=O)[O-])cc23)cc1	1.06
COc1cc(CNC(=O)C(=O)c2c[nH]c3ccccc23)ccc1O	1
O=C(NCc1ccc(F)cc1)C(=O)c1c[nH]c2ccccc12	1.16
O=C(NCc1ccccc1)C(=O)c1c[nH]c2ccc(Cl)cc12	0.95
O=C(NCc1ccccc1)C(=O)c1c[nH]c2ccc([N+](=O)[O-])cc12	1
O=C(NCc1ccccc1Cl)C(=O)c1c[nH]c2ccccc12	0.93
COc1ccc(CNC(=O)C(=O)c2c[nH]c3ccc(Cl)cc23)cc1	1
O=C(NCc1ccc(O)cc1)C(=O)c1c[nH]c2ccccc12	1.35
O=C(NCc1ccc(Cl)cc1)C(=O)c1c[nH]c2ccccc12	1.03
COc1cccc(CNC(=O)C(=O)c2c[nH]c3ccc([N+](=O)[O-])cc23)c1	0.91
Cn1cc(C(=O)C(=O)NCc2ccc(Cl)cc2)c2ccccc21	1
O=C(NCc1ccc(O)cc1)C(=O)c1c[nH]c2ccc(Cl)cc12	1.1
O=C(NCc1cccc(Cl)c1)C(=O)c1c[nH]c2ccccc12	0.95
O=C(NCc1ccccc1F)C(=O)c1c[nH]c2ccccc12	0.86
O=C(NCc1ccc(O)cc1)C(=O)c1c[nH]c2ccc([N+](=O)[O-])cc12	1.05

Target: T1, GABA-A receptor; anion channel (Bos taurus)
Experiment: In vitro inhibition of [3H]- flunitrazepam binding to GABA-A central benzodiazepine receptor of bovine cortical membranes at 10 uM
Settings: not given
Summary of the method: (§1)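 Filtration binding of [3H]flunitrazepam to bovine cerebral cortex membranes, freeze–thawed and washed in 50 mM Tris-citrate pH 7.4. […] IC50 taken from log-probit plots and converted to Ki, mean ± SEM of three determinations.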

SMILES	inhibition
COc1cccc(CNC(=O)C(=O)c2c[nH]c3ccc(Cl)cc23)c1	89%
COc1ccc(CNC(=O)C(=O)c2c[nH]c3ccccc23)cc1OC	99%
COc1ccc(CNC(=O)C(=O)c2c[nH]c3ccc([N+](=O)[O-])cc23)cc1OC	97%
COc1cc(CNC(=O)C(=O)c2c[nH]c3ccc(Cl)cc23)ccc1O	99%
COc1ccc(CNC(=O)C(=O)c2cn(C)c3ccccc23)cc1OC	70%
O=C(NCCCc1ccccc1)C(=O)c1c[nH]c2ccccc12	78%
O=C(NCc1ccc(O)c(O)c1)C(=O)c1c[nH]c2ccccc12	95%
COc1cc(CNC(=O)C(=O)c2c[nH]c3ccc([N+](=O)[O-])cc23)ccc1O	100%
O=C(NCc1ccc(O)c(O)c1)C(=O)c1c[nH]c2ccc([N+](=O)[O-])cc12	98%
COc1ccc(CNC(=O)C(=O)c2c[nH]c3ccc(Cl)cc23)cc1OC	94%
COc1cc(CNC(=O)C(=O)c2c[nH]c3ccccc23)ccc1O	96%
O=C(NCc1ccc(F)cc1)C(=O)c1c[nH]c2ccccc12	99%
O=C(NCc1ccccc1Cl)C(=O)c1c[nH]c2ccccc12	77%
O=C(NCc1ccc(O)cc1)C(=O)c1c[nH]c2ccccc12	96%
O=C(NCc1ccc(Cl)cc1)C(=O)c1c[nH]c2ccccc12	99%
COc1cccc(CNC(=O)C(=O)c2c[nH]c3ccc([N+](=O)[O-])cc23)c1	84%
Cn1cc(C(=O)C(=O)NCc2ccc(Cl)cc2)c2ccccc21	86%
O=C(NCc1ccc(O)cc1)C(=O)c1c[nH]c2ccc(Cl)cc12	98%
O=C(NCc1cccc(Cl)c1)C(=O)c1c[nH]c2ccccc12	96%
O=C(NCc1ccccc1F)C(=O)c1c[nH]c2ccccc12	94%

Target: GABA-A receptor; anion channel
Experiment: In vitro inhibition of [3H]- flunitrazepam binding to GABA-A benzodiazepine receptor of bovine cortical membranes
Parameters: species or system Bos taurus
Settings: not given
Summary of the method: as §1

SMILES	Ki
COc1cccc(CNC(=O)C(=O)c2c[nH]c3ccc(Cl)cc23)c1	162 nM
COc1ccc(CNC(=O)C(=O)c2c[nH]c3ccccc23)cc1OC	94 nM
COc1ccc(CNC(=O)C(=O)c2c[nH]c3ccc([N+](=O)[O-])cc23)cc1OC	11 nM
COc1cc(CNC(=O)C(=O)c2c[nH]c3ccc(Cl)cc23)ccc1O	27 nM
O=C(Nc1ccc(O)cc1)C(=O)c1c[nH]c2ccc([N+](=O)[O-])cc12	1800 nM
COc1ccc(CNC(=O)C(=O)c2cn(C)c3ccccc23)cc1OC	2700 nM
O=C(NCCCc1ccccc1)C(=O)c1c[nH]c2ccccc12	1260 nM
O=C(NCc1ccccc1)C(=O)c1c[nH]c2ccccc12	120 nM
O=C(NCc1ccc(O)c(O)c1)C(=O)c1c[nH]c2ccccc12	349 nM
COc1cc(CNC(=O)C(=O)c2c[nH]c3ccc([N+](=O)[O-])cc23)ccc1O	13 nM
O=C(NCc1ccc(O)c(O)c1)C(=O)c1c[nH]c2ccc([N+](=O)[O-])cc12	48 nM
O=C(NCc1cccc(O)c1)C(=O)c1c[nH]c2ccc([N+](=O)[O-])cc12	65 nM
COc1ccc(CNC(=O)C(=O)c2c[nH]c3ccc(Cl)cc23)cc1OC	30 nM
COc1ccc(CNC(=O)C(=O)c2c[nH]c3ccc([N+](=O)[O-])cc23)cc1	53 nM
COc1cc(CNC(=O)C(=O)c2c[nH]c3ccccc23)ccc1O	140 nM
O=C(NCc1ccc(F)cc1)C(=O)c1c[nH]c2ccccc12	52 nM
O=C(NCc1ccccc1)C(=O)c1c[nH]c2ccc(Cl)cc12	490 nM
O=C(NCc1ccccc1)C(=O)c1c[nH]c2ccc([N+](=O)[O-])cc12	117 nM
O=C(NCc1ccccc1Cl)C(=O)c1c[nH]c2ccccc12	2600 nM
COc1ccc(CNC(=O)C(=O)c2c[nH]c3ccc(Cl)cc23)cc1	107 nM
O=C(NCc1ccc(O)cc1)C(=O)c1c[nH]c2ccccc12	430 nM
O=C(NCc1ccc(Cl)cc1)C(=O)c1c[nH]c2ccccc12	67 nM
COc1cccc(CNC(=O)C(=O)c2c[nH]c3ccc([N+](=O)[O-])cc23)c1	38 nM
Cn1cc(C(=O)C(=O)NCc2ccc(Cl)cc2)c2ccccc21	1000 nM
O=C(NCc1ccc(O)cc1)C(=O)c1c[nH]c2ccc(Cl)cc12	150 nM
O=C(NCc1cccc(Cl)c1)C(=O)c1c[nH]c2ccccc12	160 nM
O=C(NCc1ccccc1F)C(=O)c1c[nH]c2ccccc12	660 nM
O=C(NCc1ccc(O)cc1)C(=O)c1c[nH]c2ccc([N+](=O)[O-])cc12	12 nM

Target: T1, GABA-A receptor; anion channel (Bos taurus)
Experiment: Specific [35S]- TBPS binding at high affinity site loated near chloride channel of GABA-A receptor chloride complex
Type: protein-complex assay
Parameters: concentration or dose not given beside the values
Settings: not given
Summary of the method: (§2)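 Bovine cerebral cortex membranes, freeze–thawed and washed in 50 mM Tris-citrate pH 7.4, incubated with 5 nM [35S]TBPS for 90 min at 25 °C in the same buffer plus 200 mM KBr and 0.1 mM EDTA. Compounds tested at 0.5 μM in ethanol (≤0.2%) with 1 μM GABA present. Nonspecific binding taken with 600 μM picrotoxinin. Bound ligand collected by filtration and counted by scintillation.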

SMILES	Activity
COc1ccc(CNC(=O)C(=O)c2c[nH]c3ccc([N+](=O)[O-])cc23)cc1OC	31%
O=C(NCc1ccccc1)C(=O)c1c[nH]c2ccccc12	29%
COc1cc(CNC(=O)C(=O)c2c[nH]c3ccc([N+](=O)[O-])cc23)ccc1O	27%
O=C(NCc1ccc(O)c(O)c1)C(=O)c1c[nH]c2ccc([N+](=O)[O-])cc12	52%
O=C(NCc1cccc(O)c1)C(=O)c1c[nH]c2ccc([N+](=O)[O-])cc12	50%
COc1ccc(CNC(=O)C(=O)c2c[nH]c3ccc([N+](=O)[O-])cc23)cc1	2%
O=C(NCc1ccc(F)cc1)C(=O)c1c[nH]c2ccccc12	21%
O=C(NCc1ccc(Cl)cc1)C(=O)c1c[nH]c2ccccc12	27%
COc1cccc(CNC(=O)C(=O)c2c[nH]c3ccc([N+](=O)[O-])cc23)c1	10%

Target: T1, GABA-A receptor; anion channel (Bos taurus)
Experiment: In vitro displacement of [35S]-TBPS binding from GABA-A receptor relative to clonazepam
Type: protein-complex assay
Settings: not given
Summary of the method: as §2

SMILES	Activity
O=C(NCc1ccc(O)cc1)C(=O)c1c[nH]c2ccc([N+](=O)[O-])cc12	10%

Target: T1, GABA-A receptor; anion channel (Bos taurus)
Experiment: Inhibition of [3H]- flunitrazepam binding to GABA-A central benzodiazepine receptor of bovine cortical membranes at 10 uM
Settings: not given
Summary of the method: as §1

SMILES	inhibition
O=C(Nc1ccc(O)cc1)C(=O)c1c[nH]c2ccc([N+](=O)[O-])cc12	76%
O=C(NCc1ccccc1)C(=O)c1c[nH]c2ccccc12	98%
O=C(NCc1cccc(O)c1)C(=O)c1c[nH]c2ccc([N+](=O)[O-])cc12	95%
COc1ccc(CNC(=O)C(=O)c2c[nH]c3ccc([N+](=O)[O-])cc23)cc1	71%
O=C(NCc1ccccc1)C(=O)c1c[nH]c2ccc(Cl)cc12	34%
O=C(NCc1ccccc1)C(=O)c1c[nH]c2ccc([N+](=O)[O-])cc12	55%
COc1ccc(CNC(=O)C(=O)c2c[nH]c3ccc(Cl)cc23)cc1	81%
O=C(NCc1ccc(O)cc1)C(=O)c1c[nH]c2ccc([N+](=O)[O-])cc12	100%
